Source: article PMC2266610 (The Journal of General Physiology, 2005)
“Also recorded” adds a separate entry of the source.

Biological target: T1, homomeric (CNGA1) rod CNG channel (Bos taurus, UniProt Q00194)
T1 sequence (Q00194 1-690): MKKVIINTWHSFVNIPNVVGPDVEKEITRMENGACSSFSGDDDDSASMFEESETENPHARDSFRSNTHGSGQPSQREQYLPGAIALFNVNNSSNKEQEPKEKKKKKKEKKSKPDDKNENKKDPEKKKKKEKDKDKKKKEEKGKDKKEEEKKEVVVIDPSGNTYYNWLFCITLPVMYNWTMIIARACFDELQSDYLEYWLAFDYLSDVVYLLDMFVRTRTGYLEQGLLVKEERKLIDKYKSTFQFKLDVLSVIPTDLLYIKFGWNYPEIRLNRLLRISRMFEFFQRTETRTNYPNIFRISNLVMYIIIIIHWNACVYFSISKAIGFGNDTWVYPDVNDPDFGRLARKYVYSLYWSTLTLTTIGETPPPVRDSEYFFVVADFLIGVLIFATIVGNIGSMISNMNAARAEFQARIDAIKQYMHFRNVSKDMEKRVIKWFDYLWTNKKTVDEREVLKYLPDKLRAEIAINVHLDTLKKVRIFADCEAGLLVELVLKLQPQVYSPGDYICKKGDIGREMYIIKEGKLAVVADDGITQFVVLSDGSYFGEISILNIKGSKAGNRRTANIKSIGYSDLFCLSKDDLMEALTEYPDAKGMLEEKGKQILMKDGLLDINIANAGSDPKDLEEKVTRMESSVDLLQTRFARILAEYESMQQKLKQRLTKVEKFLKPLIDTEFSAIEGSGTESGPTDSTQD
Type: biochemical, bovine
Settings: saturating (2 mM) cGMP; for Inhibitory potency: result in words
Method in brief: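 CNGA1 cRNA was injected into Xenopus oocytes (16°C, 3–12 d). Inside-out patches at room temperature were held in low-divalent Na solution (pH 7.2), with 2 mM cGMP intracellular and niflumic acid extracellular. Retinoid from ethanol stocks was mixed into the bath under dim light after phosphatase-driven affinity shifts finished. Current at +100 mV was taken at ~1 h steady state, leak-subtracted, normalized to pre-drug current, and Hill-fitted.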

Inhibitory potency	Structure (SMILES)	Inhibition of current at 400 nM retinoid (400 nM, after 1 h, representative patch)	Inhibition of current at 10 μM retinoid (10 μM, after 1 h)
No inhibition	CC1=C(/C=C/C(C)=C/C=C/C(C)=C/C(=O)O)C(C)(C)CCC1 [RA, all-trans-retinoic acid]	did not inhibit; also recorded: no inhibition	
No inhibition	CC(=O)/C=C/C1=C(C)CCCC1(C)C [β-ionone]		unable to inhibit; also recorded: no change in current
